Source: PubChem
TRPC4 block: TRPC4 (mouse) channel inhibition; Q9QUQ5; HEK293 TRPC4beta/mu-opioid, DAMGO-evoked Fluo4 calcium flux; stronger effect = lower value; B-score at 10 µM; 300,000 tested, 0.39% active;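 active means B-score over 3 SD under the library average, no early fluorescence shift, positive overall ratio signal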
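material = TRPC4beta/mu-opioid receptor HEK293 cell line | probe or stimulus = sequential submaximal and maximal DAMGO stimulation | compound dosing = one concentration per compound | measured by = Fluo4 Ca2+ flux fluorescence | evaluation = integrated fluorescence ratio relative to baseline, converted to per-well B score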
TRPC6 activator: activators of mouse TRPC6 channel; Q61143; HEK293-TRPC6 membrane potential dye fluorescence; stronger effect = higher value; B-score at 10 µM; 310,000 tested, 0.13% active;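 active means B-score of the integrated fluorescence ratio above library mean plus 3 SD, and starting fluorescence ratio within library mean plus 5 SD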;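 further: higher score means more depolarization so channel activation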
Target sequence (Q61143 whole entry, looked up): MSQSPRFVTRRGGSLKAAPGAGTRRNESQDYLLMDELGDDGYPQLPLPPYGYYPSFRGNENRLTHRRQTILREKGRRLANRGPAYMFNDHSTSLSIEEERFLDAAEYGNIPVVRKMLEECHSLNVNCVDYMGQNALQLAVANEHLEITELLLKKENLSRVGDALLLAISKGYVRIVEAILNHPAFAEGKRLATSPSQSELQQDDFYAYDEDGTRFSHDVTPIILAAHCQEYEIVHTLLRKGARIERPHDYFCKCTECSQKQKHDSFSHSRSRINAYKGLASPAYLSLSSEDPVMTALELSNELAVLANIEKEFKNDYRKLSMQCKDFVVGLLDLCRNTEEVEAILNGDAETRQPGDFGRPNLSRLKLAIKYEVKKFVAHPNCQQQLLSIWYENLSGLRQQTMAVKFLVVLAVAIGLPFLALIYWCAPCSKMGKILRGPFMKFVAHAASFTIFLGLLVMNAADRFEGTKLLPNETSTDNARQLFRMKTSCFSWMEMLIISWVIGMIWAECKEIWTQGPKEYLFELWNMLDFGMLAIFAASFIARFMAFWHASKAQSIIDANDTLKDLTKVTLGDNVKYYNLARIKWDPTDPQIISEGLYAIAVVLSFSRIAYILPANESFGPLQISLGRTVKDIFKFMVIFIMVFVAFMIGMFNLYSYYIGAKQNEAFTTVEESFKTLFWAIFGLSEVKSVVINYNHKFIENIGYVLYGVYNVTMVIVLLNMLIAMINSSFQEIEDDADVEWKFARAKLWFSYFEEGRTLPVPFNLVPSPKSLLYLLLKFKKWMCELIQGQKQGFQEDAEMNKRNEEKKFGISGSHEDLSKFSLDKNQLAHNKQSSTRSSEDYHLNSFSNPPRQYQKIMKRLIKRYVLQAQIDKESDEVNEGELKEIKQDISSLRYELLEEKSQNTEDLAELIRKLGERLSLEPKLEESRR
TRPC4 act: TRPC4 (mouse) channel activation; Q9QUQ5; HEK293 TRPC4beta/mu-opioid, Fluo4 calcium fluorescence; stronger effect = higher value; B-score at 10 µM; 310,000 tested, 0.49% active; AID 2237;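 active means B-score above 5 SD of library B-scores, and initial fluorescence ratio not above library mean plus 5 SD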;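 further: positive B-score marks a calcium rise read as TRPC4 activation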
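Assay system: HEK293 stable line with TRPC4beta plus mu-opioid receptor; schedule: 45 min room-temperature Fluo4 loading, 110 s read; technique: kinetic Fluo4 calcium fluorescence; evaluation: integrated baseline-normalised fluorescence ratio, converted to per-well B score; controls: buffer (low) and maximal DAMGO (high)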
TRPC6 inhibitor: inhibitors of mouse TRPC6 channel | Q61143 | HEK293-TRPC6, membrane potential dye, ACh-evoked depolarization; stronger effect = lower value | B-score at 10 µM | 310,000 tested, 1.1% active;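 active means B-score under library mean minus 3 SD, initial fluorescence not abnormally high, positive integrated signal ratio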;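 further: B-score derived from integrated fluorescence ratio over the kinetic read; more negative B-score means stronger inhibition of depolarization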
TRPC4 PAM: TRPC4 (mouse) allosteric potentiation; 310,000 tested, 0.42% active; HEK293 TRPC4beta/mu-opioid, DAMGO EC20, Fluo-4 Ca2+ flux; stronger effect = higher value; Q9QUQ5; B-score at 10 µM; AID 2227;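 active means B-score of calcium response area above 5 SD of library B-scores, with initial fluorescence ratio within 5 SD of library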;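 further: B-score of integrated fluorescence ratio over time as area under calcium response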
TRPC4 sel inh 2: second selectivity test of TRPC6 inhibitors: effect on mouse TRPC4; shares compounds with TRPC6 inhibitor; HEK293 TRPC4/MOR, membrane potential dye fluorescence; channel activated by saturating DAMGO dose; inhibition, % at 10 µM; 920 tested, 42% active; AID 2776;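 active means compounds whose fluorescence signal differed from control wells by over 3 SD, either direction, in both duplicate plates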
TRPC4 spec: selectivity of TRPC6 inhibitors: effect on mouse TRPC4. shares compounds with TRPC6 inhibitor. HEK293 TRPC4/mu-opioid, membrane potential fluorescence. activity change, negative = inhibition, % at 10 µM. 920 tested, 61% active;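 active means rise or fall in signal beyond 3 SD of buffer-only wells in both replicate plates, either sign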;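 further: integrated kinetic ratio of fluorescence range over baseline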
HEK293 MPD ctr 2-1: parental HEK293 nonspecific activity of TRPC6 inhibitors, second screen; shares compounds with TRPC6 inhibitor; parental HEK293 membrane potential dye fluorescence; maximal acetylcholine challenge after compound addition; signal change vs control, % at 10 µM; 920 tested, 31% active; AID 2779;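 active means membrane potential signal moving either way by over 3 SD of the maximum-effect control, in both duplicate plates, meaning non-specific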
HEK293 MPD ctr-1: parental HEK293 nonspecific activity of TRPC6 inhibitors; AID 2780; shares compounds with TRPC6 inhibitor; parental HEK293 membrane potential dye fluorescence; membrane potential signal change, % at 10 µM; 920 tested, 60% active;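 active means membrane potential signal shifting up or down by more than 3 SD of buffer-only wells, on both duplicate plates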
HEK293 MPD ctr-2: checks TRPC6 modulator effects in parental HEK293 cells; shares compounds with TRPC6 inhibitor; membrane potential dye fluorescence; membrane potential signal change, % at 10 µM; 2,400 tested, 51% active; AID 488924;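 active means membrane potential signal moves up or down beyond 5 SD from buffer-only wells, on both duplicate plates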
HEK293 MPD ctr 2-2: second check of TRPC6 modulator effects in parental HEK293 cells | shares compounds with TRPC6 inhibitor | membrane potential dye fluorescence; after compound, maximal acetylcholine stimulation | inhibition, % at 10 µM | 2,400 tested, 14% active;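 active means membrane potential signal drops by more than 5 SD from the mean control signal, in both duplicate plates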;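 further: plate controls were acetylcholine ECmax control wells for no effect and buffer only wells for full effect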
TRPC4 ctr mod: tests whether TRPC6 modulators also affect mouse TRPC4 | shares compounds with TRPC6 inhibitor | HEK293 TRPC4/mu-opioid, membrane potential fluorescence | percent change from control (negative = decrease, positive = increase), % at 10 µM | 2,400 tested, 69% active;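 active means membrane potential signal moved up or down beyond 5 SD of buffer control wells, in both duplicate plates, actives on both sides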;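 further: plate controls were assay buffer wells for no effect and DAMGO maximal-effect wells for full effect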
TRPC4 ctr inh 2: second selectivity test of TRPC6 modulators against mouse TRPC4; shares compounds with TRPC6 inhibitor; HEK293 TRPC4/mu-opioid, membrane potential dye fluorescence; stimulated with maximal-effect DAMGO; inhibition, % at 10 µM; 2,400 tested, 55% active; AID 488928;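 active means drop in membrane potential signal beyond 5 SD of the control wells in both duplicate plates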;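 further: TRPC4 counter screen for TRPC6 hits run under conditions tuned for TRPC6 not TRPC4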
TRPC6 inh conf: mouse TRPC6 inhibitor confirmation. shares compounds with TRPC6 inhibitor. HEK293-TRPC6, membrane potential dye, ACh-evoked depolarization. inhibition, % at 10 µM. 3,300 tested, 43% active. AID 488960;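 active means fluorescence ratio falls more than 5 SD below the full-stimulation control mean, in both duplicate runs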;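 further: integrated fluorescence ratio of peak minus minimum over baseline after agonist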
TRPC6 act confirm: mouse TRPC6 activator confirmation | shares compounds with TRPC6 inhibitor | HEK293-TRPC6 membrane potential dye fluorescence, FDSS | activation, % at 10 µM | 2,800 tested, 11% active;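 active means ratio signal rise beyond 5 SD above unstimulated control wells' mean, seen in both duplicate runs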;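 further: plate controls were buffer EC0 wells for no effect and acetylcholine ECmax response for full effect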
* hit, by the source's call; i = inactive; nt = no result shown. In the library only some 2.3% were active in any assay of this set; here they are far more common.

SMILES	TRPC4 block	TRPC6 activator	TRPC4 act	TRPC6 inhibitor	TRPC4 PAM	HEK293 MPD ctr-2	HEK293 MPD ctr 2-2	TRPC4 ctr mod	TRPC4 ctr inh 2	TRPC6 inh conf	TRPC6 act confirm	others
N=c1c(C(=O)NC2CCCC2)cc2c(=O)n3ccccc3nc2n1C1CCCCC1	i	i	i	-6.47*	i	-188.5%*	i	-30.5%*	50.0%*	43.5%*	i
CCN(CC)c1ccc(C2Nc3cccc4cccc(c34)N2)cc1	i	i	i	-5.46*	i	i	i	i	i	i	i
Nc1ccccc1Nc1nc2ccccc2[nH]1	i	i	i	-5.47*	i	340.0%*	i	87.5%*	i	i	nt
Cc1cc(N2CCN(C)CC2)nc2ccc(NC(=S)NCCC(C)C)cc12	i	i	i	-6.22*	i	-110.5%*	i	-27.0%*	72.0%*	55.5%*	i
CCCCN(C)CCNC(=O)c1nn(-c2ccc(OC)cc2)c(=O)c2c1c1ccccc1n2C	i	i	i	-5.72*	i	i	i	-16.5%*	67.5%*	i	i
Cc1cccc(NC(=O)CSc2nc3nc(C)cc(C)c3c(=O)[nH]2)c1	i	i	i	-6.87*	i	nt	nt	nt	nt	i	i	TRPC4 sel inh 2=i;TRPC4 spec=i;HEK293 MPD ctr 2-1=i;HEK293 MPD ctr-1=i
O=C(COc1ccc(/C=N/NC(=O)c2ccncc2)cc1)Nc1ccc([N+](=O)[O-])cc1	i	i	i	i	i	nt	nt	nt	nt	nt	nt
O=C(CCCC(=O)N(CC(=O)NC1CCCCC1)c1ccccc1F)Nc1ccccn1	i	i	i	i	i	nt	nt	nt	nt	nt	nt
COC(=O)c1sc2nc(-c3ccccc3)nc(N3CCN(C)CC3)c2c1C	i	i	i	-5.41*	i	-122.0%*	i	-29.0%*	i	i	i
NC(=O)NC(=O)COC(=O)/C=C/c1cccc(Br)c1	i	i	i	i	i	nt	nt	nt	nt	nt	nt
COc1ccccc1CCc1nnc(CCC(=O)NC(C)Cc2cccnc2)o1 (stereo not drawn)	i	i	i	i	i	nt	nt	nt	nt	nt	nt
NS(=O)(=O)c1ccc(CNS(=O)(=O)c2cc(Cl)ccc2Cl)cc1	i	i	i	i	i	nt	nt	nt	nt	nt	nt
C=CCN(c1ccccc1)S(=O)(=O)c1cccc(C(=O)Oc2ccc3c(C)cc(=O)oc3c2)c1	i	i	i	i	i	nt	nt	nt	nt	nt	nt
Cc1oc(-c2ccccc2F)nc1CN1CCC(C(=O)NC2CCCc3ccccc32)CC1 (stereo not drawn)	i	i	i	-8.8*	i	nt	nt	nt	nt	i	i	TRPC4 sel inh 2=34.0%*;TRPC4 spec=28.9%*;HEK293 MPD ctr 2-1=293.0%*;HEK293 MPD ctr-1=9.1%*
CCn1c(/C=C/N(C)c2ccccc2)[n+](CC)c2ccc(Cl)cc21	i	i	i	-8.64*	i	nt	nt	nt	nt	64.8%*	i	TRPC4 sel inh 2=i;TRPC4 spec=-28.6%*;HEK293 MPD ctr 2-1=24.5%*;HEK293 MPD ctr-1=-411.0%*
N#CC(c1cccc(Cl)c1)c1ccc2c(C(F)(F)F)cc(C(F)(F)F)nc2n1 (stereo not drawn)	i	i	i	-10.3*	i	nt	nt	nt	nt	74.9%*	i	TRPC4 sel inh 2=i;TRPC4 spec=0.8%*;HEK293 MPD ctr 2-1=i;HEK293 MPD ctr-1=0.4%*
CCCCc1nc2ccccc2c(N)c1CCC (tested in a mixture with another compound)	-6*	i	i	-7.63*	i	nt	nt	nt	nt	59.2%*	i	TRPC4 sel inh 2=15.0%*;TRPC4 spec=i;HEK293 MPD ctr 2-1=i;HEK293 MPD ctr-1=0.7%*
COC(C#CCCN(C)C)(c1ccccc1)c1ccccc1	i	i	i	-6.48*	i	i	89.0%*	14.0%*	34.0%*	79.0%*	nt
CCCCCCOC(=O)c1ccc(N)cc1	i	i	i	-5.55*	i	i	i	i	33.5%*	i	i
O=C1C(c2ccncc2)N(CCC2=CCCCC2)C(=O)CN1C1CCCCC1 (stereo not drawn)	i	i	i	i	i	nt	nt	nt	nt	nt	nt
CCN(CC)c1ccc(S(=O)(=O)N2CCOCC2)cc1NC(=O)CSC(=S)N1CCCC1	i	i	i	i	i	nt	nt	nt	nt	nt	nt
CCOC(=O)N1CCN(C(=O)c2cc3cc(F)ccc3[nH]2)CC1	i	i	i	i	i	nt	nt	nt	nt	nt	nt
Cc1ccc2c(c1)CCCN2C(=O)NC1CCCCC1	i	i	i	-6.89*	i	nt	nt	nt	nt	i	i	TRPC4 sel inh 2=i;TRPC4 spec=i;HEK293 MPD ctr 2-1=i;HEK293 MPD ctr-1=i
O=C(O)CC(NCc1ccco1)C(=O)Nc1cccc(O)c1 (stereo not drawn)	i	i	i	i	i	nt	nt	nt	nt	nt	nt
Cc1ccc(S(=O)(=O)N(C)c2ccc(C(=O)Nc3c(C)n(C)n(-c4ccccc4)c3=O)cc2)cc1	i	i	i	i	i	nt	nt	nt	nt	nt	nt
O=C(Cc1ccccc1[N+](=O)[O-])N/N=C/c1cccnc1	i	i	i	i	i	nt	nt	nt	nt	nt	nt
CN(C)c1cc[n+](CC[n+]2ccc(N(C)C)cc2)cc1	i	i	i	-5.53*	i	-233.5%*	i	-41.5%*	40.0%*	52.5%*	i
CCN(CC)CCn1c(=O)n(-c2ccc(Cl)cc2)c(=O)c2c3c(sc21)CN(C)CC3	i	i	i	i	i	nt	nt	nt	nt	nt	nt
N/C(=N\O)c1cccc(CS(=O)(=O)c2ccccn2)c1	i	i	i	i	i	nt	nt	nt	nt	nt	nt
O=C(CNc1ccc(Oc2ccccc2)cc1)N1CCOCC1	i	i	i	-5.72*	i	i	i	i	i	i	i
